ChEMBL document CHEMBL5724801, “EUbOPEN Chemogenomics Library - Multiplex” (2024)
Values joined by “and” are separate entries in the source; they are usually repeats but may differ in a detail not shown here. Equal entries are not always repeated.

Tested on: HEK-293T
Assay: Multiplex assay against HEK293T
Format: toxicity, cell-based
Details: human
Procedure, shortened: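 Live cells were stained at seeding with Hoechst33342, BioTracker Green Microtubule Cytoskeleton Dye, MitoTracker Red and Annexin V Alexa Fluor 680, then imaged on a CQ1 microscope at 37°C and 5% CO2 after compound addition. CellPathfinder machine-learning gating split cells into Hoechst high-intensity objects or normal cells. Normal cells were split into healthy, pyknosed or fragmented nuclei, and pyknosed cells into mitotic or apoptotic. Tubulin, mitochondrial-mass and membrane-permeability phenotypes are per cents of healthy-nucleus cells.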

[1] = 12 h, 1 µM, compound concentration 1 uM
[2] = 12 h, 10 µM, compound concentration 10 uM
[3] = 24 h, 1 µM, compound concentration 1 uM
[4] = 24 h, 10 µM, compound concentration 10 uM
[5] = 48 h, 1 µM, compound concentration 1 uM
[6] = 48 h, 10 µM, compound concentration 10 uM

C[C@@H]1CC(=O)Nc2cccc(-c3ccc4c(c3)c(-c3cnn(C)c3)nn4C)c2N1
Population Apoptotic (%) [1]: 36% and 60%
Population Fragmented Nuclei (%) [1]: 7% and 5%
Population Healthy Nuclei (%) [1]: 76% and 77%
Population Hoechst High Intensity Objects (%) [1]: 7%
Population Membrane Permeable-Phenotype (%) [1]: 0%
Population Mitochondria Different-Phenotype (%) [1]: 51% and 65%
Population Mitotic Cells (%) [1]: 63% and 39%
Population Normal (%) [1]: 92%
Population Pyknosed Nuclei (%) [1]: 16%
Population Tubulin-Different-Phenotype (%) [1]: 39% and 26%
Total Cell Count [1]: 305 and 349
Population Apoptotic (%) [2]: 49% and 38%
Population Fragmented Nuclei (%) [2]: 8% and 5%
Population Healthy Nuclei (%) [2]: 74% and 77%
Population Hoechst High Intensity Objects (%) [2]: 5% and 12%
Population Membrane Permeable-Phenotype (%) [2]: 0%
Population Mitochondria Different-Phenotype (%) [2]: 72% and 86%
Population Mitotic Cells (%) [2]: 50% and 62%
Population Normal (%) [2]: 94% and 87%
Population Pyknosed Nuclei (%) [2]: 17% and 16%
Population Tubulin-Different-Phenotype (%) [2]: 62% and 56%
Total Cell Count [2]: 384 and 345
Population Apoptotic (%) [3]: 38% and 50%
Population Fragmented Nuclei (%) [3]: 10% and 8%
Population Healthy Nuclei (%) [3]: 74% and 79%
Population Hoechst High Intensity Objects (%) [3]: 7% and 6%
Population Membrane Permeable-Phenotype (%) [3]: 0%
Population Mitochondria Different-Phenotype (%) [3]: 37% and 48%
Population Mitotic Cells (%) [3]: 61% and 50%
Population Normal (%) [3]: 92% and 93%
Population Pyknosed Nuclei (%) [3]: 14% and 11%
Population Tubulin-Different-Phenotype (%) [3]: 20% and 16%
Total Cell Count [3]: 395 and 422
Population Apoptotic (%) [4]: 43% and 57%
Population Fragmented Nuclei (%) [4]: 9% and 8%
Population Healthy Nuclei (%) [4]: 76% and 72%
Population Hoechst High Intensity Objects (%) [4]: 2% and 5%
Population Membrane Permeable-Phenotype (%) [4]: 0%
Population Mitochondria Different-Phenotype (%) [4]: 62% and 68%
Population Mitotic Cells (%) [4]: 56% and 42%
Population Normal (%) [4]: 97% and 94%
Population Pyknosed Nuclei (%) [4]: 13% and 19%
Population Tubulin-Different-Phenotype (%) [4]: 37% and 28%
Total Cell Count [4]: 472 and 381
Population Apoptotic (%) [5]: 33% and 30%
Population Fragmented Nuclei (%) [5]: 11% and 9%
Population Healthy Nuclei (%) [5]: 80% and 81%
Population Hoechst High Intensity Objects (%) [5]: 1% and 2%
Population Membrane Permeable-Phenotype (%) [5]: 0%
Population Mitochondria Different-Phenotype (%) [5]: 23% and 30%
Population Mitotic Cells (%) [5]: 66% and 69%
Population Normal (%) [5]: 98% and 97%
Population Pyknosed Nuclei (%) [5]: 7% and 9%
Population Tubulin-Different-Phenotype (%) [5]: 13%
Total Cell Count [5]: 627 and 593
Population Apoptotic (%) [6]: 43% and 42%
Population Fragmented Nuclei (%) [6]: 13% and 12%
Population Healthy Nuclei (%) [6]: 80% and 78%
Population Hoechst High Intensity Objects (%) [6]: 4% and 2%
Population Membrane Permeable-Phenotype (%) [6]: 0%
Population Mitochondria Different-Phenotype (%) [6]: 44% and 53%
Population Mitotic Cells (%) [6]: 56% and 57%
Population Normal (%) [6]: 95% and 97%
Population Pyknosed Nuclei (%) [6]: 6% and 9%
Population Tubulin-Different-Phenotype (%) [6]: 16% and 20%
Total Cell Count [6]: 636 and 521

COc1cc(C(=O)N2CC[C@@H](O)[C@@H](N)C2)cc2nc(-c3cc4ccccc4n3CC3CC3)n(C)c12.Cl
Population Apoptotic (%) [1]: 48% and 70%
Population Fragmented Nuclei (%) [1]: 6% and 2%
Population Healthy Nuclei (%) [1]: 79% and 77%
Population Hoechst High Intensity Objects (%) [1]: 10% and 15%
Population Membrane Permeable-Phenotype (%) [1]: 0%
Population Mitochondria Different-Phenotype (%) [1]: 56% and 71%
Population Mitotic Cells (%) [1]: 51% and 29%
Population Normal (%) [1]: 89% and 84%
Population Pyknosed Nuclei (%) [1]: 13% and 20%
Population Tubulin-Different-Phenotype (%) [1]: 52% and 37%
Total Cell Count [1]: 398 and 281
Population Apoptotic (%) [2]: 71%
Population Fragmented Nuclei (%) [2]: 5% and 4%
Population Healthy Nuclei (%) [2]: 66% and 80%
Population Hoechst High Intensity Objects (%) [2]: 21% and 18%
Population Membrane Permeable-Phenotype (%) [2]: 0% and 2%
Population Mitochondria Different-Phenotype (%) [2]: 90% and 88%
Population Mitotic Cells (%) [2]: 28%
Population Normal (%) [2]: 78% and 81%
Population Pyknosed Nuclei (%) [2]: 28% and 15%
Population Tubulin-Different-Phenotype (%) [2]: 79% and 72%
Total Cell Count [2]: 260 and 350
Population Apoptotic (%) [3]: 42% and 60%
Population Fragmented Nuclei (%) [3]: 9% and 7%
Population Healthy Nuclei (%) [3]: 77% and 79%
Population Hoechst High Intensity Objects (%) [3]: 6% and 12%
Population Membrane Permeable-Phenotype (%) [3]: 0%
Population Mitochondria Different-Phenotype (%) [3]: 42% and 64%
Population Mitotic Cells (%) [3]: 57% and 39%
Population Normal (%) [3]: 93% and 87%
Population Pyknosed Nuclei (%) [3]: 13% and 12%
Population Tubulin-Different-Phenotype (%) [3]: 33% and 30%
Total Cell Count [3]: 527 and 363
Population Apoptotic (%) [4]: 58% and 65%
Population Fragmented Nuclei (%) [4]: 8% and 6%
Population Healthy Nuclei (%) [4]: 70% and 78%
Population Hoechst High Intensity Objects (%) [4]: 18% and 21%
Population Membrane Permeable-Phenotype (%) [4]: 0%
Population Mitochondria Different-Phenotype (%) [4]: 94% and 92%
Population Mitotic Cells (%) [4]: 41% and 34%
Population Normal (%) [4]: 81% and 78%
Population Pyknosed Nuclei (%) [4]: 20% and 15%
Population Tubulin-Different-Phenotype (%) [4]: 78% and 74%
Total Cell Count [4]: 312 and 411
Population Apoptotic (%) [5]: 24% and 64%
Population Fragmented Nuclei (%) [5]: 9%
Population Healthy Nuclei (%) [5]: 79% and 80%
Population Hoechst High Intensity Objects (%) [5]: 5% and 7%
Population Membrane Permeable-Phenotype (%) [5]: 0%
Population Mitochondria Different-Phenotype (%) [5]: 37% and 48%
Population Mitotic Cells (%) [5]: 75% and 36%
Population Normal (%) [5]: 94% and 92%
Population Pyknosed Nuclei (%) [5]: 10%
Population Tubulin-Different-Phenotype (%) [5]: 28% and 22%
Total Cell Count [5]: 816 and 520
Population Apoptotic (%) [6]: 76%
Population Fragmented Nuclei (%) [6]: 13%
Population Healthy Nuclei (%) [6]: 68% and 75%
Population Hoechst High Intensity Objects (%) [6]: 18% and 23%
Population Membrane Permeable-Phenotype (%) [6]: 0%
Population Mitochondria Different-Phenotype (%) [6]: 89% and 87%
Population Mitotic Cells (%) [6]: 23%
Population Normal (%) [6]: 81% and 76%
Population Pyknosed Nuclei (%) [6]: 17% and 10%
Population Tubulin-Different-Phenotype (%) [6]: 81% and 74%
Total Cell Count [6]: 386 and 467

CN(C)CCCc1cc(C(=O)Nc2ccc(-c3ccncc3)cc2)ccc1O.Cl.Cl
Population Apoptotic (%) [1]: 27% and 37%
Population Fragmented Nuclei (%) [1]: 5%
Population Healthy Nuclei (%) [1]: 79% and 82%
Population Hoechst High Intensity Objects (%) [1]: 9% and 8%
Population Membrane Permeable-Phenotype (%) [1]: 0%
Population Mitochondria Different-Phenotype (%) [1]: 48% and 58%
Population Mitotic Cells (%) [1]: 72% and 62%
Population Normal (%) [1]: 90% and 91%
Population Pyknosed Nuclei (%) [1]: 14% and 11%
Population Tubulin-Different-Phenotype (%) [1]: 37% and 14%
Total Cell Count [1]: 358 and 367
Population Apoptotic (%) [2]: 31% and 60%
Population Fragmented Nuclei (%) [2]: 10% and 11%
Population Healthy Nuclei (%) [2]: 81% and 77%
Population Hoechst High Intensity Objects (%) [2]: 6% and 9%
Population Membrane Permeable-Phenotype (%) [2]: 0% and 2%
Population Mitochondria Different-Phenotype (%) [2]: 49% and 63%
Population Mitotic Cells (%) [2]: 68% and 39%
Population Normal (%) [2]: 93% and 90%
Population Pyknosed Nuclei (%) [2]: 7% and 11%
Population Tubulin-Different-Phenotype (%) [2]: 33%
Total Cell Count [2]: 460 and 391
Population Apoptotic (%) [3]: 25%
Population Fragmented Nuclei (%) [3]: 11% and 9%
Population Healthy Nuclei (%) [3]: 78% and 83%
Population Hoechst High Intensity Objects (%) [3]: 5%
Population Membrane Permeable-Phenotype (%) [3]: 1% and 0%
Population Mitochondria Different-Phenotype (%) [3]: 26% and 32%
Population Mitotic Cells (%) [3]: 74% and 75%
Population Normal (%) [3]: 94%
Population Pyknosed Nuclei (%) [3]: 10% and 6%
Population Tubulin-Different-Phenotype (%) [3]: 21% and 9%
Total Cell Count [3]: 542 and 486
Population Apoptotic (%) [4]: 32% and 47%
Population Fragmented Nuclei (%) [4]: 12% and 15%
Population Healthy Nuclei (%) [4]: 77% and 74%
Population Hoechst High Intensity Objects (%) [4]: 5% and 15%
Population Membrane Permeable-Phenotype (%) [4]: 0%
Population Mitochondria Different-Phenotype (%) [4]: 38% and 48%
Population Mitotic Cells (%) [4]: 67% and 52%
Population Normal (%) [4]: 94% and 84%
Population Pyknosed Nuclei (%) [4]: 9%
Population Tubulin-Different-Phenotype (%) [4]: 23% and 19%
Total Cell Count [4]: 588 and 505
Population Apoptotic (%) [5]: 23% and 21%
Population Fragmented Nuclei (%) [5]: 11% and 16%
Population Healthy Nuclei (%) [5]: 81% and 75%
Population Hoechst High Intensity Objects (%) [5]: 2% and 5%
Population Membrane Permeable-Phenotype (%) [5]: 2% and 1%
Population Mitochondria Different-Phenotype (%) [5]: 19% and 24%
Population Mitotic Cells (%) [5]: 76% and 78%
Population Normal (%) [5]: 97% and 94%
Population Pyknosed Nuclei (%) [5]: 6% and 8%
Population Tubulin-Different-Phenotype (%) [5]: 14% and 13%
Total Cell Count [5]: 814 and 596
Population Apoptotic (%) [6]: 29% and 58%
Population Fragmented Nuclei (%) [6]: 17% and 15%
Population Healthy Nuclei (%) [6]: 75% and 76%
Population Hoechst High Intensity Objects (%) [6]: 5% and 11%
Population Membrane Permeable-Phenotype (%) [6]: 1% and 0%
Population Mitochondria Different-Phenotype (%) [6]: 21% and 35%
Population Mitotic Cells (%) [6]: 70% and 41%
Population Normal (%) [6]: 94% and 88%
Population Pyknosed Nuclei (%) [6]: 6% and 7%
Population Tubulin-Different-Phenotype (%) [6]: 13% and 20%
Total Cell Count [6]: 883 and 641
